Measured values: ChEMBL document CHEMBL1157835, “Synthesis and evaluation of verticipyrone analogues as mitochondrial complex I inhibitors” (Bioorg Med Chem, 2010)

Tested on: not listed separately
Assay: Inhibition of mitochondrial complex 1 in human MCF7 cells assessed as concentration required to obtain half maximal lactate production after 3 hrs by spectrophotometry
Assay type: cell-based
Settings: MCF7, 3 h
In short: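 MCF-7 cells seeded at 2 × 10^5 per well and grown 24 h to about 50% confluence, then rinsed. Compounds given in Krebs-Ringer buffer for 3 h, with buffer controls. Supernatant lactate measured by ΔOD at 363 nm (ε 9.1 mM−1 cm−1). IC50 is the dose giving 50% of maximal lactate production. Points are the mean ± SD of triplicates; experiments repeated at least three times.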

Compound | IC50 [µM]
CCCCCCCC[C@](C)(O)CCc1oc(=O)c(C)c(O)c1C | 16.6
CCCCC(O)Cc1oc(OC)c(C)c(=O)c1C (stereo not given) | > 20
COc1oc(CC(O)CCCCCCc2ccccc2)c(C)c(=O)c1C (stereo not given) | 0.88
CCCCCCCC[C@@](C)(O)CCc1oc(OC)c(C)c(=O)c1C | 0.3
CCCCCCCC[C@](C)(O)CCc1oc(OC)c(C)c(=O)c1C | 0.18
CCCCCCCCCC(O)Cc1oc(OC)c(C)c(=O)c1C (stereo not given) | 0.9
CCCCCCCC[C@@](C)(O)CCc1oc(=O)c(C)c(O)c1C | 8.6
COc1oc(CC(O)CCCCCOc2ccc(-c3ccccc3)cc2)c(C)c(=O)c1C (stereo not given) | 0.34
CCCCCCCCC(C)(O)CCc1oc(OC)c(C)c(=O)c1C (racemic) | 0.38
CCCCCCCCC(C)(O)CCc1oc(C)c(C)c(=O)c1C (racemic) | 0.94
CCCCCCCCC(C)(O)CCc1oc(=O)c(C)c(O)c1C (racemic) | 4.9
CCCCCC[C@H]1C(=O)O[C@H](C)[C@H](NC(=O)c2cccc(NC=O)c2O)C(=O)O[C@@H](C)[C@@H]1OC(=O)CC(C)C [ANTIMYCIN A] | < 0.15

Tested on: MCF-10A
Assay: Cytotoxicity against human MCF10A cells by MTT assay
Assay type: functional, cell-based
Settings: not given
In short: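 MTT growth assay on MCF-10A cells grown in Mammary Epithelial Growth Medium following the supplier protocol.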

Compound | IC50 [µM]
CCCCCCCC[C@](C)(O)CCc1oc(=O)c(C)c(O)c1C | > 31
COc1oc(CC(O)CCCCCCc2ccccc2)c(C)c(=O)c1C (stereo not given) | 15.1
CCCCCCCC[C@@](C)(O)CCc1oc(OC)c(C)c(=O)c1C | 5.3
CCCCCCCC[C@](C)(O)CCc1oc(OC)c(C)c(=O)c1C | 5.6
CCCCCCCCCC(O)Cc1oc(OC)c(C)c(=O)c1C (stereo not given) | 9.9
CCCCCCCC[C@@](C)(O)CCc1oc(=O)c(C)c(O)c1C | > 31
COc1oc(CC(O)CCCCCOc2ccc(-c3ccccc3)cc2)c(C)c(=O)c1C (stereo not given) | 9.2
CCCCCCCCC(C)(O)CCc1oc(C)c(C)c(=O)c1C (racemic) | > 31
CCCCCCCCC(C)(O)CCc1oc(=O)c(C)c(O)c1C (racemic) | > 31

Tested on: not listed separately
Assay: Cytotoxicity against human CRL2365 cells by MTT assay
Assay type: functional, cell-based
Settings: not given
In short: (§1)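 MTT growth assay. MCF-7, A-549 and 3LL cells grown in RPMI-1640; CRL-2365 and CRL-2366 grown in DMEM. All media had 10% FBS, penicillin G (100 U/mL) and streptomycin (100 μg/mL).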

Compound | IC50 [µM]
CCCCCCCC[C@](C)(O)CCc1oc(=O)c(C)c(O)c1C | > 31
COc1oc(CC(O)CCCCCCc2ccccc2)c(C)c(=O)c1C (stereo not given) | > 27
CCCCCCCC[C@@](C)(O)CCc1oc(OC)c(C)c(=O)c1C | 3.3
CCCCCCCC[C@](C)(O)CCc1oc(OC)c(C)c(=O)c1C | 2.4
CCCCCCCCCC(O)Cc1oc(OC)c(C)c(=O)c1C (stereo not given) | 29.9
CCCCCCCC[C@@](C)(O)CCc1oc(=O)c(C)c(O)c1C | > 31
COc1oc(CC(O)CCCCCOc2ccc(-c3ccccc3)cc2)c(C)c(=O)c1C (stereo not given) | 12.4
CCCCCCCCC(C)(O)CCc1oc(C)c(C)c(=O)c1C (racemic) | > 31
CCCCCCCCC(C)(O)CCc1oc(=O)c(C)c(O)c1C (racemic) | > 31

Biological target: not listed separately
Assay: Inhibition of NADH oxidase from beef heart submitochondrial particles by spectrophotometry
Set-up: species or system Bos taurus
Settings: not given
In short: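 Bovine heart inverted SMP, stored in 0.25 M sucrose/10 mM Tris-HCl pH 7.4 at −80 °C, diluted to 0.5 mg/mL and activated with 300 NADH. Assayed at 30 °C in 50 mM Hepes pH 7.5, 5 mM MgCl2, 30 μg protein. SMP pre-equilibrated with inhibitor 5 min, then 50 μM NADH added. Rates from the linear part of the trace at 340 nm. Ethanol ≤2%.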

Compound | IC50 [µM]
CCCCCCCC[C@](C)(O)CCc1oc(=O)c(C)c(O)c1C | 10.7
CCCCC(O)Cc1oc(OC)c(C)c(=O)c1C (stereo not given) | > 20
COc1oc(CC(O)CCCCCCc2ccccc2)c(C)c(=O)c1C (stereo not given) | 0.0725
COc1oc(CC(O)CCCCCOc2ccccc2)c(C)c(=O)c1C (stereo not given) | 0.219
CCCCCCCC[C@@](C)(O)CCc1oc(OC)c(C)c(=O)c1C | 0.0459
CCCCCCCC[C@](C)(O)CCc1oc(OC)c(C)c(=O)c1C | 0.0432
CCCCCCCC[C@@](C)(O)CCc1oc(C)c(C)c(=O)c1C | 0.0508
CCCCCCCC[C@](C)(O)CCc1oc(C)c(C)c(=O)c1C | 0.0475
CCCCCCCCCC(O)Cc1oc(OC)c(C)c(=O)c1C (stereo not given) | 0.0649
CCCCCCCC[C@@](C)(O)CCc1oc(=O)c(C)c(O)c1C | 14.7
COc1oc(CC(O)CCCCCOc2ccc(-c3ccccc3)cc2)c(C)c(=O)c1C (stereo not given) | 0.0359
CCCCCCCCC(C)(O)CCc1oc(OC)c(C)c(=O)c1C (racemic) | 0.0526
CCCCCCCCC(C)(O)CCc1[nH]c(=O)c(C)c(O)c1C (racemic) | 4.29
CCCCCCCCC(C)(O)CCc1oc(C)c(C)c(=O)c1C (racemic) | 0.055
CCCCCCCCC(C)(O)CCc1oc(=O)c(C)c(O)c1C (racemic) | 13.6

Tested on: A549
Assay: Cytotoxicity against human A549 cells by MTT assay
Assay type: functional, cell-based
Settings: not given
In short: as §1

Compound | IC50 [µM]
CCCCCCCC[C@](C)(O)CCc1oc(=O)c(C)c(O)c1C | > 31
COc1oc(CC(O)CCCCCCc2ccccc2)c(C)c(=O)c1C (stereo not given) | > 27
CCCCCCCC[C@@](C)(O)CCc1oc(OC)c(C)c(=O)c1C | 5.3
CCCCCCCC[C@](C)(O)CCc1oc(OC)c(C)c(=O)c1C | 4.1
CCCCCCCCCC(O)Cc1oc(OC)c(C)c(=O)c1C (stereo not given) | 20.7
CCCCCCCC[C@@](C)(O)CCc1oc(=O)c(C)c(O)c1C | > 31
COc1oc(CC(O)CCCCCOc2ccc(-c3ccccc3)cc2)c(C)c(=O)c1C (stereo not given) | 17
CCCCCCCCC(C)(O)CCc1oc(C)c(C)c(=O)c1C (racemic) | > 31
CCCCCCCCC(C)(O)CCc1oc(=O)c(C)c(O)c1C (racemic) | > 31

Biological target: not listed separately
Assay: Inhibition of NADH-ubiquinone oxidoreductase from beef heart submitochondrial particles by spectrophotometry
Set-up: species or system Bos taurus
Settings: not given
In short: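 Bovine heart inverted SMP, activated with 300 NADH, 30 μg protein, 30 °C. 5 min inhibitor pre-equilibration, then 50 μM NADH added. Read at 340 nm. […] IC50 is the final concentration giving 50% inhibition; mean ± SD of three independent experiments.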

Compound | IC50 [µM]
CCCCCCCC[C@](C)(O)CCc1oc(=O)c(C)c(O)c1C | 13.3
CCCCC(O)Cc1oc(OC)c(C)c(=O)c1C (stereo not given) | > 25
COc1oc(CC(O)CCCCCCc2ccccc2)c(C)c(=O)c1C (stereo not given) | 0.257
COc1oc(CC(O)CCCCCOc2ccccc2)c(C)c(=O)c1C (stereo not given) | 0.595
CCCCCCCC[C@@](C)(O)CCc1oc(OC)c(C)c(=O)c1C | 0.133
CCCCCCCC[C@](C)(O)CCc1oc(OC)c(C)c(=O)c1C | 0.126
CCCCCCCC[C@@](C)(O)CCc1oc(C)c(C)c(=O)c1C | 0.145
CCCCCCCC[C@](C)(O)CCc1oc(C)c(C)c(=O)c1C | 0.135
CCCCCCCCCC(O)Cc1oc(OC)c(C)c(=O)c1C (stereo not given) | 0.231
CCCCCCCC[C@@](C)(O)CCc1oc(=O)c(C)c(O)c1C | 19
COc1oc(CC(O)CCCCCOc2ccc(-c3ccccc3)cc2)c(C)c(=O)c1C (stereo not given) | 0.102
CCCCCCCCC(C)(O)CCc1oc(OC)c(C)c(=O)c1C (racemic) | 0.151
CCCCCCCCC(C)(O)CCc1[nH]c(=O)c(C)c(O)c1C (racemic) | 1.25
CCCCCCCCC(C)(O)CCc1oc(C)c(C)c(=O)c1C (racemic) | 0.18
CCCCCCCCC(C)(O)CCc1oc(=O)c(C)c(O)c1C (racemic) | 16.4

Tested on: not listed separately
Assay: Cytotoxicity against human CRL2366 cells by MTT assay
Assay type: functional, cell-based
Settings: not given
In short: as §1

Compound | IC50 [µM]
CCCCCCCC[C@](C)(O)CCc1oc(=O)c(C)c(O)c1C | > 31
COc1oc(CC(O)CCCCCCc2ccccc2)c(C)c(=O)c1C (stereo not given) | > 27
CCCCCCCC[C@@](C)(O)CCc1oc(OC)c(C)c(=O)c1C | 2.7
CCCCCCCC[C@](C)(O)CCc1oc(OC)c(C)c(=O)c1C | 3.3
CCCCCCCCCC(O)Cc1oc(OC)c(C)c(=O)c1C (stereo not given) | > 31
CCCCCCCC[C@@](C)(O)CCc1oc(=O)c(C)c(O)c1C | > 31
COc1oc(CC(O)CCCCCOc2ccc(-c3ccccc3)cc2)c(C)c(=O)c1C (stereo not given) | 19.5
CCCCCCCCC(C)(O)CCc1oc(C)c(C)c(=O)c1C (racemic) | > 31
CCCCCCCCC(C)(O)CCc1oc(=O)c(C)c(O)c1C (racemic) | > 31

Tested on: MCF7
Assay: Cytotoxicity against human MCF7 cells by MTT assay
Assay type: functional, cell-based
Settings: not given
In short: as §1

Compound | IC50 [µM]
CCCCCCCC[C@](C)(O)CCc1oc(=O)c(C)c(O)c1C | > 31
COc1oc(CC(O)CCCCCCc2ccccc2)c(C)c(=O)c1C (stereo not given) | > 27
CCCCCCCC[C@@](C)(O)CCc1oc(OC)c(C)c(=O)c1C | 3.3
CCCCCCCCCC(O)Cc1oc(OC)c(C)c(=O)c1C (stereo not given) | 23.2
CCCCCCCC[C@@](C)(O)CCc1oc(=O)c(C)c(O)c1C | > 31
COc1oc(CC(O)CCCCCOc2ccc(-c3ccccc3)cc2)c(C)c(=O)c1C (stereo not given) | 17.4
CCCCCCCCC(C)(O)CCc1oc(C)c(C)c(=O)c1C (racemic) | > 31
CCCCCCCCC(C)(O)CCc1oc(=O)c(C)c(O)c1C (racemic) | > 31

Tested on: not listed separately
Assay: Cytotoxicity against mouse 3LL cells by MTT assay
Assay type: functional, cell-based
Settings: not given
In short: as §1

Compound | IC50 [µM]
CCCCCCCC[C@](C)(O)CCc1oc(=O)c(C)c(O)c1C | > 31
COc1oc(CC(O)CCCCCCc2ccccc2)c(C)c(=O)c1C (stereo not given) | 17.3
CCCCCCCC[C@@](C)(O)CCc1oc(OC)c(C)c(=O)c1C | 0.39
CCCCCCCC[C@](C)(O)CCc1oc(OC)c(C)c(=O)c1C | 0.34
CCCCCCCCCC(O)Cc1oc(OC)c(C)c(=O)c1C (stereo not given) | 22.2
CCCCCCCC[C@@](C)(O)CCc1oc(=O)c(C)c(O)c1C | > 31
COc1oc(CC(O)CCCCCOc2ccc(-c3ccccc3)cc2)c(C)c(=O)c1C (stereo not given) | 13.5
CCCCCCCCC(C)(O)CCc1oc(C)c(C)c(=O)c1C (racemic) | > 31
CCCCCCCCC(C)(O)CCc1oc(=O)c(C)c(O)c1C (racemic) | > 31
